Assay outcomes as filed in PubChem BioAssay.
Rin1-Abl PPI inh: inhibitors of human Rin1-Abl protein interaction; actives 0.4% (n = 360,000); AID 588664; P00519+Q13671; inhibition, % at 7.35 µM; TR-FRET Rin1/Abl binding, biochemical; in the data active means inhibition above about 5%, passing the limit was not always enough
ASAP1 inh: blocks human ASAP1-stimulated Arf1 GTP hydrolysis; GDP FP detection; actives 0.19% (n = 360,000); inhibition, % at 16.5 µM; AID 624377; Q9ULH1; in the data active means inhibition above about 25%;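 further: 0% = vehicle with enzyme and substrate and 100% = no enzyme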
ARFGAP1 inhibitor: rat ARFGAP1 inhibition; Q62848; Arfgap1-stimulated ARF1 GTP hydrolysis, GDP FP detection; inhibition, % at 16.5 µM; actives 0.26% (n = 360,000);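 active means inhibition above a per-plate limit, mean inhibition of low control wells plus 3 SD, cut at about 25% in these data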;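 further: 0% = DMSO wells with enzyme and 100% = wells lacking Arfgap1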
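System: truncated rat Arfgap1 GAP domain / Benchmarks: high control wells lacking Arfgap1, low control full reaction with DMSO / Times: compound-enzyme preincubation 20 min, reaction 120 min, detection 60 min, 25 °C / Repeats: one replicate per compound / Also added: human ARF1(Δ1-17)-GTP substrate / Measured by: Tracer-displacement fluorescence polarization with EDTA stop, 620/688 nm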
GalR3 antagonist: antagonists of human GalR3. HEK293 GalR3-CNG cAMP membrane potential fluorescence; galR3 body fused to GalR1 C-terminus. AID 651719. O60755. actives 0.44% (n = 360,000). inhibition, % at 3 µM;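 active means inhibition above the screen-wide average plus 3 SD, cut at about 13% in these data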;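 further: forskolin and galanin both at EC90 stimulate the cells; cAMP rise reported by CNG channel membrane potential dye signal; 0% = forskolin plus galanin with DMSO and 100% = forskolin alone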
Target sequence (O60755 1-299 limits assumed): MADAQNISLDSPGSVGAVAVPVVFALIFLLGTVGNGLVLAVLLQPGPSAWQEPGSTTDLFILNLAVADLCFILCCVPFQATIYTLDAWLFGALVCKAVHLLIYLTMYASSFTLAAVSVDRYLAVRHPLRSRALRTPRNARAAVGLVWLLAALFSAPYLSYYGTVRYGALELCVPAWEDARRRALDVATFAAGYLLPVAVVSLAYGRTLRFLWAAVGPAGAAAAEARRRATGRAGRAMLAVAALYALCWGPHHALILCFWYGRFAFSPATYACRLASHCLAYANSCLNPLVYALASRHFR
ASAP1 GAP conf: confirmation of human ASAP1 inhibitors | ASAP1-stimulated Arf1 GTPase, GDP fluorescence polarization | shares compounds with ASAP1 inh | inhibition, % at 16.5 µM | actives 37% (n = 620) | AID 624431;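 active means mean inhibition over triplicates exceeds the hit threshold derived for the earlier primary screening run, cut at about 25% in these data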
ARFGAP1 confirm: confirmation of rat ARFGAP1 inhibitors | actives 30% (n = 890) | AID 651608 | ARFGAP1-stimulated ARF1 GTP hydrolysis, GDP tracer FP | inhibition, % at 16.5 µM | shares compounds with ARFGAP1 inhibitor;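 active means average inhibition over triplicates above the hit cutoff set in the earlier primary screen, cut at about 25% in these data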;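 further: 0% = Arfgap1 plus ARF1-GTP with DMSO and 100% = wells lacking Arfgap1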
Target sequence (Q62848 whole entry, looked up): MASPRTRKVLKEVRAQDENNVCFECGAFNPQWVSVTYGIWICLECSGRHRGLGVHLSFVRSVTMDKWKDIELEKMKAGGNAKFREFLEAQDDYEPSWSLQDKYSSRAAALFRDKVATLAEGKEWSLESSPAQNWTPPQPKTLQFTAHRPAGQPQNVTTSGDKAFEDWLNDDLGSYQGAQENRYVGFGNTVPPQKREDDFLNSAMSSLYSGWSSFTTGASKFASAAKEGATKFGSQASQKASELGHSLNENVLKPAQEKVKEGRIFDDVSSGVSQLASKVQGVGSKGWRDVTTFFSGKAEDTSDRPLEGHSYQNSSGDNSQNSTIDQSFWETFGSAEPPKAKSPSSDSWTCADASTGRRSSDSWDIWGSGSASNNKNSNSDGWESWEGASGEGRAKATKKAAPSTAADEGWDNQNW
GalR3 conf: confirmation of human galanin receptor 3 antagonists; shares compounds with GalR3 antagonist; HEK293 GalR3 CNG cAMP biosensor, membrane potential fluorescence; galR3 fused to GalR1 carboxy tail; challenged with forskolin and galanin at EC90; inhibition, % at 3 µM; actives 59% (n = 1,600);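 active means inhibition above the primary screen's cutoff, the mean inhibition of all screened compounds plus 3 SD, cut at about 13% in these data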;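 further: 0% = forskolin plus galanin and 100% = forskolin alone with DMSO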
CNG parental: counter-screen for GalR3 antagonists: nonspecific agonists in parental HEK-CNG cells | shares compounds with GalR3 antagonist | HEK293-CNG parental cells, cAMP membrane potential fluorescence; normalised: DMSO wells 0%, forskolin wells 100% | activation, % at 3 µM | actives 10% (n = 1,600) | AID 652268; in the data active means activation above about 1.3%
Starred values were filed as active, the others as inactive; · = not tested or not shown. Shown are actives, neighbours in structure and some others; about 1.2% of the full set was active somewhere.

SMILES | Rin1-Abl PPI inh | ASAP1 inh | ARFGAP1 inhibitor | GalR3 antagonist | ARFGAP1 confirm | others
O=C(Nc1ccccc1NS(=O)(=O)c1ccc(F)cc1)C1CCC1 | 2.1 | 8.9 | -1.0 | · | · | GalR3 conf=-3.1;CNG parental=0.3
CCSCCOC(=O)C1=C(C)NC(=O)NC1c1cccc(OC)c1OC (stereo not given) | -2.5 | 1.4 | 26.2* | -8.3 | 1.0
COCc1[nH]nc2c1C(c1ccc(F)cc1)NC2=O (stereo not given) | · | 10.2 | 14.0 | -3.3 | ·
Cc1nc(NCc2ccc(S(N)(=O)=O)cc2)c2c(C)c(C)sc2n1 | 0.6 | 22.0 | 44.4* | -5.9 | 32.1*
Cc1ccccc1C(=O)N1CCN(c2ncccn2)CC1 | 1.7 | -9.4 | 69.6* | -9.6 | 1.7
CCSc1nnc(Cn2c(=O)sc3ccccc32)n1C | -2.5 | 2.7 | 1.1 | · | · | GalR3 conf=1.9;CNG parental=-0.1
O=C(N[C@@H](Cc1cccnc1)C(=O)N1CCC[C@H]1C(=O)NCCc1ccccc1Cl)c1cccs1 | · | -2.6 | 1.8 | -1.9 | ·
CCC(=O)Nc1ccc(NC(=O)CSc2nnnn2-c2ccc3c(c2)OCCO3)cc1 | 4.1 | 8.4 | 33.1* | -4.7 | 41.6*
O=C(Cc1ccccc1)NC1(O)C(=O)c2ccccc2C1=O | 4.0 | 13.7 | 27.3* | -5.7 | 9.3
O=C(C(=O)N1CCC(CNC(=O)c2sc3ccccc3c2Cl)CC1)c1cccs1 | · | 13.3 | 6.8 | 2.6 | ·
COC(=O)c1cc2c(c3c4cc(F)ccc4n(S(=O)(=O)c4ccc(C)cc4)c13)C(=O)N(Cc1ccccc1)C2 | · | 0.4 | 2.3 | -6.0 | ·
COc1cc([N+](=O)[O-])ccc1NC(=O)COC(=O)c1ccc(NC(N)=O)cc1 | -1.0 | 14.4 | 29.1* | -2.6 | 19.7
O=C(Cc1c[nH]c2ccccc12)Nc1ccc(Nc2cccnc2)c(-c2ccc(OC(F)(F)F)cc2)c1 | · | 4.2 | 26.5* | -8.1 | 9.7
O=C(O)c1ccc(Nc2nc(-c3cc4ccccc4oc3=O)cs2)cc1O | -2.3 | 25.2* | 26.7* | -0.1 | 44.8* | ASAP1 GAP conf=33.1*
COc1cc(NC(=O)COc2ccc([N+](=O)[O-])cc2)ccc1NC(=O)c1ccco1 | -0.5 | 12.4 | 58.1* | -5.7 | 74.9*
O=C(Cc1c[nH]c2ccccc12)Nc1ccc(Nc2cccnc2)c(-c2cc(F)cc(F)c2)c1 | · | 4.6 | 25.1* | -7.6 | 20.1
COc1cc(CN2CCNC(=O)C2CC(=O)N(C)CCCN2CCOCC2)cc(OC)c1 (stereo not given) | -8.6 | 7.3 | -0.4 | 1.4 | ·
CCCCc1c(-c2ccccc2OC)ncn1Cc1c(Cl)cccc1Cl | · | 5.8 | 16.3 | -7.6 | ·
O=C(CSc1ccc(Cl)cc1)Nc1ccc(-c2nc3ccccc3[nH]2)cc1 | -3.9 | 3.2 | 25.4* | -5.2 | 23.5
COc1cc(CN2CCNC(=O)C2CC(=O)N(C)CCN2CCOCC2)cc(OC)c1 (stereo not given) | -3.0 | 10.1 | 28.4* | -0.9 | -7.2
CN(C)CCNC(=O)c1cccc(-c2cnc3c(NC=O)cc(/C=C/c4ccccc4)cn23)c1 | -2.0 | 42.0* | 34.5* | 0.1 | 44.7* | ASAP1 GAP conf=36.7*
O=c1c(Cl)c(N/N=C/c2ccc(Br)cc2)cnn1-c1ccccc1 | -3.1 | 42.2* | 43.7* | -5.9 | 64.6* | ASAP1 GAP conf=32.5*
COc1ccccc1-c1oc2ccccc2c1-c1ccc2c(c1)OCO2 | -0.2 | 10.3 | 17.4 | -4.4 | ·
c1ccc(CC(Nc2cccnc2)c2ccccc2)cc1 (stereo not given) | · | 13.3 | 22.9 | -0.3 | ·
CCOC(=O)c1ccc(Oc2cn[nH]c2-c2ccc(O)cc2O)cc1 | 1.4 | 27.4* | 10.0 | 17.0* | · | ASAP1 GAP conf=20.4;GalR3 conf=9.3;CNG parental=4.4*
SMILES | Rin1-Abl PPI inh | ASAP1 inh | ARFGAP1 inhibitor | GalR3 antagonist | ARFGAP1 confirm | others
O=C(/C=C/c1ccc(Cl)cc1)NC(=S)Nc1ccc(NC(=O)c2ccco2)cc1 | 0.6 | 21.9 | 86.2* | 1.0 | 110.0*
CCCc1c(Cc2cccc(F)c2)ncn1Cc1cccc(-c2ccccc2)c1 | · | 2.4 | -4.9 | -3.0 | ·
C[C@H]1Cn2cnc(C(=O)N3CCN(c4ccccc4)CC3)c2C(=O)N1 | · | 5.4 | -1.9 | -4.0 | ·
COC(=O)CCCC1=CC2=CC(=O)C(C)(OC(=O)c3cccs3)C(=O)C2=CN1Cc1ccccc1 (stereo not given) | -0.6 | -3.8 | -5.5 | -0.1 | ·
Cc1c(C)c2ccc(OCC(=O)NCCc3c[nH]c4ccccc34)c(C)c2oc1=O | -4.5 | 14.6 | 25.3* | -4.6 | 6.5
CN1\C(=C/C=C/C=C/C=[N+](C)C)C(C)(C)c2ccccc21 | -7.2 | 54.9* | 46.7* | -8.9 | 37.4* | ASAP1 GAP conf=41.4*
CCOC(=O)C1=CCN(S(=O)(=O)c2ccc([N+](=O)[O-])cc2)C1c1ccc(C)cc1 (stereo not given) | · | -5.2 | -1.0 | -3.0 | ·
COc1cc(C(=O)Nc2ccc3nc(N4CCN(C)CC4)cc(C)c3c2)cc(OC)c1OC | -0.6 | 12.0 | 28.9* | -7.1 | 25.4*
Cn1cc([C@]2(O)C(=O)Nc3ccc(OC(F)(F)F)cc32)c2ccccc21 | · | -3.9 | 6.2 | -8.1 | ·
CN(C(=O)CCc1cn(C)c2ccccc12)c1ccc(Oc2cccnc2)cc1 | · | -0.5 | 6.1 | -10.8 | ·
N#Cc1c(NC(=O)c2ccc(Br)o2)n(-c2ccccc2)c2nc3ccccc3nc12 | 7.7* | 41.5* | 27.4* | -4.6 | -1.4 | ASAP1 GAP conf=20.5
COC(=O)C1=C(C)OC(N)=C(C#N)C1C1CCCCC1 (stereo not given) | 2.7 | 2.9 | 26.3* | -6.9 | 0.1
COc1ccc(S(=O)(=O)N2CCCCCC2)cc1N(C)S(=O)(=O)c1ccccc1 | 4.2 | 9.5 | 25.7* | -5.2 | 0.6
N#Cc1ccc(Nc2nc(-c3ccccc3)cs2)cc1 | 4.5 | 0.1 | 30.3* | -3.7 | 14.3
O=C(NN=Cc1ccc2c(c1)OCO2)NN=Cc1ccc2c(c1)OCO2 | -0.6 | 33.9* | 30.7* | -6.4 | 61.5* | ASAP1 GAP conf=71.6*
CC(NC(=O)Cn1nc(-c2ccccc2)c2ccccc2c1=O)c1ccccc1 (stereo not given) | -1.1 | 4.8 | -1.5 | -7.3 | ·
CC(C)NC(=O)Cn1c(SCC(=O)N2c3ccccc3CC2C)nc2ccccc21 (stereo not given) | 0.4 | 1.0 | 30.7* | -2.6 | 1.2
COc1ccc(Nc2ncnc3c2cnn3-c2ccccc2)cc1OC | -0.9 | 7.0 | -5.7 | 3.1 | ·
C#CCN1CCc2onc(-c3ccc(Br)cc3)c2C1=O | · | -4.3 | 7.9 | -4.8 | ·
